The nature of data set [1]: Antiproliferative activity against MGMT-expressing human U373M cells assessed as inhibition of cell growth measured after […] by MTT assay. The data set is classed as functional. In a few lines:
(§1)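 Cells seeded at 6.5×10^2/well, left overnight, then exposed to vehicle or agent (n = 4-8; final 0.5–1000 μM; DMSO stocks of 50 or 10 mM diluted in medium). MTT read at time of addition and after 6 days at 37 °C, 5% CO₂. MTT 0.4 mg/mL for 4 h, formazan taken up in DMSO, A550. GI50 from non-linear regression; mean ± SD of >3 experiments.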

In data set [2] the test system is HCT-116. The data set can be described thus: Antiproliferative activity against MMR-deficient human HCT-116 cells assessed as inhibition of cell growth measured after […] by MTT assay. The data set is classed as functional. Put shortly:
as §1

Data set [3] can be described thus: Antiproliferative activity against human U373V cells assessed as inhibition of cell growth measured […] by MTT assay. The data set is classed as functional. Put shortly: as §1
Data set [4] is described as follows: Permeability of the compound measured after 6 hrs by PAMPA assay. The data set is classed as ADME. The settings on record: read-out: permeability. Put shortly: (§2)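 PAMPA passive-diffusion assay run as contract research under the provider's protocols, with control compounds. After 6 h incubation, permeability (Pe) and percentage recovery determined.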
In a further data set the test system is U373M. Put plainly: Inhibition of cell colony formation in MGMT-expressing human U373M cells assessed as reduction in clonogenic survival at >=10 uM incubated for 24 hrs followed by drug removal and incubation in medium for 14 days. The data set is classed as functional, cell-based. In a few lines: (§3)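 Clonogenic survival: exponentially growing cells seeded in triplicate at 400 cells/well, attached overnight, then exposed for 24 h to 0, 2, 20 or 50 μM agent. Medium then replaced with drug-free medium for 14 days, or until control colonies held ≥50 cells. Colonies fixed in cold methanol, stained with 0.5% methylene blue, counted, and expressed relative to control. 2–3 experiments.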

The nature of data set [5]: Half life of the compound in phosphate buffered saline at pH 7.4 by LC-MS analysis. The data set is classed as physicochemical. In a few lines:
(§4)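 Half-life in phosphate buffers at pH 5, 6.8 or 7.4 followed by LC-MS; mean of two independent experiments.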

A short description of data set [6]: Half life in rat liver microsomes in presence of NADPH. The data set is classed as ADME, Microsome.
Data set [7] can be described thus: Intrinsic clearance in human liver microsomes in absence of NADPH. The settings on record: read-out: CLH. The data set is classed as ADME, Microsome.
Data set [8] concerns HCT-116. Put plainly: Induction of cell cycle arrest in MMR-deficient human HCT-116 cells assessed as accumulation of cells at pre-G1 phase at 20 uM measured after 120 hrs by propidium iodide staining based flow cytometry (Rvb ~5%). The data set is classed as functional.
The nature of data set [9]: Intrinsic clearance in human liver microsomes in presence of NADPH. The data set is classed as ADME, Microsome. The settings on record: read-out: CLH.
Data set [10] can be described thus: Induction of cell cycle arrest in MGMT-expressing human U373M cells assessed as accumulation of cells at G1 phase at 20 uM measured after 120 hrs by propidium iodide staining based flow cytometry (reference value: 66%). The data set is classed as functional.
Data set [11] in a line: Stability of the compound in phosphate buffered saline at pH 7.4 by 1H NMR spectroscopy. The data set is classed as physicochemical. The settings on record: buffer. In a few lines: (§5)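 Half-life followed by ¹H NMR spectroscopy in phosphate buffers at pH 7.4 or 5.5.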
Data set [12] is described as follows: Stability of the compound in phosphate buffered saline at pH 5.5 by 1H NMR spectroscopy. The data set is classed as physicochemical. The settings on record: buffer. Put shortly:
as §5

In the next data set the test system is U373V. Put plainly: Inhibition of cell colony formation in human U373V cells assessed as reduction in clonogenic survival at >=10 uM incubated for 24 hrs followed by drug removal and incubation in medium for 14 days. The data set is classed as functional, cell-based. Put shortly: as §3
A short description of data set [13]: Half life of the compound in phosphate buffered saline at pH 5 by LC-MS analysis. The data set is classed as physicochemical. Put shortly: as §4
A short description of data set [14]: Selectivity ratio of GI50 for cytotoxicity against human MRC5 cells to GI50 for antiproliferative activity against MMR-deficient human HCT-116 cells. Conditions: MRC5 cells versus MMR-deficient HCT-116 cells, read-out: RatioGI50. The data set is classed as toxicity, cell-based.
Data set [15] can be described thus: Intrinsic clearance in rat liver microsomes in absence of NADPH. The settings on record: read-out: CLH. The data set is classed as ADME, Microsome.
A short description of data set [16]: Induction of cell cycle arrest in MGMT-expressing human U373M cells assessed as accumulation of cells at G2/M phase at 20 uM measured after 120 hrs by propidium iodide staining based flow cytometry. The data set is classed as functional.
A short description of data set [17]: Permeability of the compound assessed as drug recovery measured after 6 hrs by PAMPA assay. The data set is classed as ADME. Conditions: read-out: Drug recovery. Put shortly: as §2
Data set [18] can be described thus: Half life in rat liver microsomes in absence of NADPH. The data set is classed as ADME, Microsome.
Data set [19] is described as follows: Half life in rat plasma. The data set is classed as ADME, cell-free.
The nature of data set [20]: Intrinsic clearance in rat liver microsomes in presence of NADPH. The data set is classed as ADME, Microsome. The settings on record: read-out: CLH.
Data set [21] can be described thus: Cytotoxicity against human MRC5 cells assessed as inhibition of cell growth measured after 7 days by MTT assay. The data set is classed as toxicity, cell-based. Conditions: time 7 day. In a few lines:
as §1

Data set [22] has as its system HCT-116. The data set can be described thus: Inhibition of cell colony formation in MMR-deficient human HCT-116 cells assessed as reduction in clonogenic survival at >=10 uM incubated for 24 hrs followed by drug removal and incubation in medium for 14 days. The data set is classed as functional, cell-based. In a few lines:
as §3

Data set [23] is described as follows: Half life of the compound in phosphate buffered saline at pH 6.8 by LC-MS analysis. The data set is classed as physicochemical. Put shortly: as §4
A short description of data set [24]: Half life in human liver microsomes in presence of NADPH. The data set is classed as ADME, Microsome.
Data set [25] is described as follows: Half life in human liver microsomes in absence of NADPH. The data set is classed as ADME, Microsome.
Data set [26] can be described thus: Ratio of permeability across dog MDCK cells transfected with MDR1 to permeability across wild type dog MDCK cells. The data set is classed as ADME, cell-based, Canis lupus familiaris.
Data set [27] can be described thus: Half life of the compound in phosphate buffered saline at pH 7.4 by 1H NMR spectroscopic analysis. The data set is classed as physicochemical. In a few lines:
as §5

A short description of data set [28]: Half life of the compound in phosphate buffered saline at pH 5.5 by 1H NMR spectroscopic analysis. The data set is classed as physicochemical. Put shortly: as §5
Data set [29] is described as follows: Half life in human plasma. The data set is classed as ADME, cell-free.

Consider 19 compounds from ChEMBL document CHEMBL5335782, “Discovery of new imidazotetrazinones with potential to overcome tumor resistance” (Eur J Med Chem, 2023).

Active and inactive are the calls of the source. The calls are words filed in the database; no cut-off is given here.

In the case of `C#CCn1nnc2c(-c3nc(C(C)C)cs3)ncn2c1=O`, the GI50 in data set [1] was found to be 19 µM; in the data set on HCT-116 [2], 25.4 µM; in data set [3] it was 23.6 µM.
For `C#CCn1nnc2c(-c3nc(C(F)(F)F)cs3)ncn2c1=O`, in that order: 25.4 µM, 21.5 µM and 28.2 µM.
For `C#CCN/N=N/c1[nH]cnc1-c1nccs1`, in that order: 5.81 µM, 5.97 µM and 7.51 µM.
For `C#CCn1nnc2c(-c3nc(C4CC4)cs3)ncn2c1=O`, in that order: 25.8 µM, 27.7 µM and 27.1 µM.
Consider `C#CCn1nnc2c(-c3nc(CO)cs3)ncn2c1=O`, for which the 50% growth inhibitory concentration (GI50) in [1] was determined as 14.8 µM; in the data set on HCT-116 [2] it was 17.8 µM; in data set [3], 24.4 µM.
On to `Nc1nc[nH]c1-c1nccs1`, for which the GI50 in data set [1] is 89.3 µM; in the data set with HCT-116 [2] it was 97 µM; in [3] it was more than 100 µM.
In the same order, the values of `C#CCn1nnc2c(-c3nc(C(C)(C)C)cs3)ncn2c1=O` are 19.2 µM, 25.1 µM and 27.3 µM.
As for `C#CCn1nnc2c(-c3nc(-c4ccncc4)cs3)ncn2c1=O`, the GI50 worked out at 25.1 µM in data set [1], 29 µM in the data set on HCT-116 [2] and 23.5 µM in [3].
For `C#CCn1nnc2c(-c3nc(C4CCCC4)cs3)ncn2c1=O`, the GI50 in [1] came out at 11.8 µM; in the data set on HCT-116 [2], 19.2 µM; in data set [3] it was 23.7 µM.
In the same order, the values of `C#CCn1nnc2c(-c3nc(C(=C)C)cs3)ncn2c1=O` are 14.2 µM, 16.7 µM and 18.7 µM.
For `C#CCn1nnc2c(-c3nc(C(F)(F)C(F)(F)F)cs3)ncn2c1=O`, in that order: 25.8 µM, 27.7 µM and 27.1 µM.
In the same order, the values of `C#CCn1nnc2c(-c3nc(C4CCC4)cs3)ncn2c1=O` are 25.5 µM, 20.3 µM and 24.2 µM.
For `C#CCn1nnc2c(-c3nc(-c4ccc(F)cc4)cs3)ncn2c1=O`, the GI50 came out at 19.7 µM in data set [1], 27.6 µM in the data set with HCT-116 [2] and 27.9 µM in [3].
Consider `C#CCn1nnc2c(-c3nc(-c4ccc(S(C)(=O)=O)cc4)cs3)ncn2c1=O`, for which the results for the concentration for 50% growth inhibition (GI50) (in data set [1]; in the data set with HCT-116 [2]; in data set [3]) were 14.7 µM, 37 µM and 22 µM, respectively.
With `C#CCn1nnc2c(-c3nc(CN4CCOCC4)cs3)ncn2c1=O`, the values for the GI50 (in [1]; with HCT-116 [2]; in data set [3]) were 10.2 µM, 12.2 µM and 23.9 µM, respectively.
Regarding `C#CCn1nnc2c(-c3nccs3)ncn2c1=O`, in data set [4], the Papp at 6 h stood at 3.18 ×10⁻⁶ cm/s. Further, the inhibition result in the data set on U373M, with U373V and in the data set on HCT-116 [22] was “Active” throughout. Also, the half-life is 3.29 h in data set [5]; 0.63 h in data set [6]; more than 8 h in data set [13]; 1.32 h in [18]; 2.66 min in data set [19]; 5.46 h in data set [23]. The half-life in data set [24] worked out at 0.527 h; in data set [25], 1.53 h; in data set [27] it was 3 h; in data set [28], 1.07 h; in [29], 3.34 min. The results for the GI50 (in data set [1]; with HCT-116 [2]; in [3]) were 4.09 µM, 5.35 µM and 3.59 µM, respectively. The microsomal CLint in [7] turned out to be 16.4 µL/min/mg; in data set [9], 44 µL/min/mg; in data set [15] it was 17.5 µL/min/mg; in data set [20] it was 37.2 µL/min/mg. Also, the Activity in the data set on HCT-116 [8] was more than 60%; in data set [10], 43%; in [16] it was 21%. Also, the Stability entry in data set [11] and in [12] was “Stable” in each case. In addition, the selectivity ratio in data set [14] is more than 5. Also, the recovery at 6 h in data set [17] worked out at 17.5%. In addition, the GI50 at 168 h in data set [21] turned out to be 25 µM. Besides, in data set [26], the Ratio was 1.11.
Take `C#CCn1nnc2c(-c3ncc(C)s3)ncn2c1=O`: the GI50 in data set [1] is 3.99 µM; with HCT-116 [2] it was 4.6 µM; in data set [3] it was 6.84 µM.
For `C#CCn1nnc2c(-c3nc(CC)cs3)ncn2c1=O`, in that order: 9.67 µM, 14.8 µM and 23.5 µM.
For `C#CCn1nnc2c(-c3nc(C)cs3)ncn2c1=O`, the Papp at 6 h in [4] is 3.68 ×10⁻⁶ cm/s. The half-life in data set [5] is 2.81 h; in data set [6], 0.34 h; in [13], more than 8 h; in [18], 1.57 h; in data set [19], 3.54 min; in data set [23], 3.57 h. Also, the half-life in data set [24] came to 0.237 h; in data set [25], 1.27 h; in data set [27], 1.47 h; in data set [28] it was 0.12 h; in data set [29] it was 2.97 min. Moreover, the 50% growth inhibitory concentration (GI50) in data set [1] amounted to 7.44 µM; with HCT-116 [2], 7.04 µM; in data set [3], 8.45 µM. For the same compound, the microsomal CLint in [7] is 18.6 µL/min/mg; in data set [9], 97.8 µL/min/mg; in data set [15], 14.7 µL/min/mg; in data set [20] it was 68.5 µL/min/mg. For the same compound, the Stability result in data set [11] and in data set [12] was “Stable” throughout. Moreover, the recovery at 6 h in data set [17] amounted to 18.5%. The GI50 at 168 h in data set [21] is 25 µM. The Ratio in [26] turned out to be 1.16.
